Our source for the GI50, inhibition and Kd values is ChEMBL document CHEMBL4706596, “Synthesis, biological evaluation, in silico modeling and crystallization of novel small monocationic molecules with potent antiproliferative activity by dual mechanism” (Eur J Med Chem, 2020).

As a reminder, the GI50 is the concentration that inhibits growth by half. As a reminder, the inhibition is the relative decrease from the control value, in per cent. Broadly, the Kd is the equilibrium constant for the complex coming apart.

In one assay the test system is HeLa. Kind of assay: Antiproliferative activity against human HeLa cells assessed as inhibition of cell proliferation incubated for 72 hrs by MTT assay. The class given is functional. An outline of the steps: (§1)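 Cells seeded at 8 × 10³/well and held 18 h at 37 °C, 5% CO₂. Medium then replaced with compound at several concentrations for 72 h at 37 °C, followed by MTT viability read-out. GI50 is taken against cells given the maximum DMSO (0.25%), which is set as 100% viability. Dose-response curves come from at least three independent experiments run in triplicate and are reported as mean ± SE.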
(In general: Tetrazolium dyes change colour on reduction, which living cells bring about.)

For another assay, the system named is HT-29. Kind of assay: Antiproliferative activity against human HT-29 cells assessed as inhibition of cell proliferation incubated for 72 hrs by MTT assay. The class given is functional. An outline of the steps:
as §1

The next assay concerns RS4-11. In words: Antiproliferative activity against human RS4-11 cells assessed as inhibition of cell proliferation incubated for 72 hrs by MTT assay. It is filed as functional. An outline of the steps: as §1
For another assay, the system named is CCRF-CEM. In words: Antiproliferative activity against human CCRF-CEM cells assessed as inhibition of cell proliferation incubated for 72 hrs by MTT assay. The class given is functional. An outline of the steps: as §1
Assay [1] addresses T1, Choline kinase alpha (Homo sapiens, UniProt P35790). In words: Inhibition of human CKalpha1 assessed as reduction in 14C incorporation from [methyl-14C]choline to […] at 10 uM using [methyl-14C]choline as substrate preincubated for 5 mins in presence of ATP and MgCl2 followed by substrate addition and measured after 10 mins by liquid scintillation counting method relative to control. To be noted: time 15.0 min. An outline of the steps: (§2)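 Purified human CKα1 (20 ng) in 100 mM Tris pH 8.5 with 10 mM MgCl₂ and 10 mM ATP, DMSO ≤0.1%, was preincubated 5 min at 37 °C. Reaction was started with 1 mM [methyl-¹⁴C]choline (4500 dpm/nmol), run 10 min at 37 °C and stopped in boiling water. Product was separated by silica TLC, scraped and scintillation-counted against DMSO controls. At least three experiments were run; IC50 was obtained from sigmoidal dose-response fits.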
Target sequence in this assay (P35790 whole entry, looked up): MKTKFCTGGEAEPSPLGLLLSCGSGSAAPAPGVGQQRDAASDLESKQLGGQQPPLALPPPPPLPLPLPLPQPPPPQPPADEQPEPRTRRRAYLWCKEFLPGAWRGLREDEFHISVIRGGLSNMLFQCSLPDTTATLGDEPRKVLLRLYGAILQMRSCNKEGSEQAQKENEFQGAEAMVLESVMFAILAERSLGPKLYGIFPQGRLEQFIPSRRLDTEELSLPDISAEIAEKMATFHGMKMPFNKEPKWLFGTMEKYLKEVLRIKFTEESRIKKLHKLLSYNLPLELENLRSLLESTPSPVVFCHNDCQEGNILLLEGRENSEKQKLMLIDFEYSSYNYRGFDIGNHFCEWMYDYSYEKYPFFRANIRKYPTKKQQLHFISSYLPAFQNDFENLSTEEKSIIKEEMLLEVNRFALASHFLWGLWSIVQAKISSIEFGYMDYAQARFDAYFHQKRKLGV

Assay [2] has as its target T1, Choline kinase alpha. Kind of assay: Inhibition of human CKalpha1 assessed as reduction in 14C incorporation from [methyl-14C]choline to […] at 30 uM using [methyl-14C]choline as substrate preincubated for 5 mins in presence of ATP and MgCl2 followed by substrate addition and measured after 10 mins by liquid scintillation counting method relative to control. The note with it: time 15.0 min. An outline of the steps: as §2
Target sequence in this assay (P35790 whole entry, looked up): as above

Assay [3] addresses T1, Choline kinase alpha. In words: Binding affinity to human CKalpha1 assessed as dissociation constant by spectroflurometry. An outline of the steps: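 Purified human CK (cloned as reported earlier) at 1 µM was titrated with compound in 25 mM Tris, 150 mM NaCl, pH 7.5 at 25 °C. Compound ranges were 0.1–10 µM for CKα1 and 0.5–200 µM for CKβ. Tryptophan quenching was read with excitation at 280 nm, emission 300–400 nm and 5 nm slits. DMSO-matched controls were run, and Kd was fitted to a single-site model. Results are given as mean ± SD.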
Target sequence in this assay (P35790 whole entry): as the sequence (P35790 whole entry, looked up) above

Regarding `c1ccc(-c2ccc(C[n+]3ccc(N4CCCCCC4)c4ccccc43)cc2)cc1`, the GI50 was determined as 14.8 µM in the assay on HeLa, 17.5 µM in the assay on HT-29, 12.8 µM in the assay on RS4-11 and 8.6 µM with CCRF-CEM.

Take `FC(F)(F)c1ccc(C[n+]2ccc(N3CCCC3)cc2)cc1`: the GI50 with HeLa was determined as 42.1 µM; in the assay with HT-29 it was 8.1 µM; with RS4-11, 7.6 µM; in the assay with CCRF-CEM, 12 µM.

Turning to `Clc1ccc2c(N3CCCC3)cc[n+](Cc3ccc(-c4ccccc4)cc3)c2c1`, the GI50 in the assay on HeLa was 0.28 µM; with HT-29, 0.04 µM; in the assay on RS4-11, 0.05 µM; with CCRF-CEM it was 0.04 µM. Further, the inhibition at Choline kinase alpha [1] is 36.9%; at Choline kinase alpha [2], 46.3%.

Take `CN(C)c1ccncc1`: the dissociation constant (Kd) on Choline kinase alpha [3] was determined as 35 µM.

In the case of `FC(F)(F)c1ccc(C[n+]2ccc(N3CCCCCC3)c3ccc(Cl)cc32)cc1`, the GI50 in the assay with HeLa was found to be 4.7 µM; in the assay on HT-29, 5.4 µM; with RS4-11, 3.2 µM; in the assay with CCRF-CEM it was 4.6 µM. For the same compound, the figures for the inhibition at Choline kinase alpha [1] and on Choline kinase alpha [2] were 34.7% and 52.7%, respectively.

As for `FC(F)(F)c1ccc(C[n+]2ccc(N3CCCC3)c3ccc(Cl)cc32)cc1`, the GI50 in the assay with HeLa came to 15 µM; in the assay on HT-29 it was 12.9 µM; with RS4-11, 1 µM; with CCRF-CEM, 3 µM. The inhibition at Choline kinase alpha [2] stood at 24.9%.

In the case of `CN(c1ccc(Cl)cc1)c1cc[n+](Cc2ccc(C(F)(F)F)cc2)c2cc(Cl)ccc12`, the GI50 was found to be 2.6 µM in the assay on HeLa, 1.3 µM in the assay on HT-29, 1.3 µM with RS4-11 and 2 µM with CCRF-CEM. The inhibition on Choline kinase alpha [1] was 10.4%; on Choline kinase alpha [2], 14.5%.

Consider `Clc1ccc2c(N3CCCC3)cc[n+](Cc3ccccc3)c2c1`, for which the GI50 came out at 19.6 µM with HeLa, 4.1 µM in the assay on HT-29, 1.23 µM in the assay with RS4-11 and 3.4 µM in the assay on CCRF-CEM. In addition, the inhibition at Choline kinase alpha [1] turned out to be 31.5%; on Choline kinase alpha [2] it was 35%.

With `CN(c1ccccc1)c1ccnc2cc(Cl)ccc12`, at Choline kinase alpha [3], the Kd stood at 82 µM.

As to `CN(C)c1cc[n+](Cc2ccc(-c3ccccc3)cc2)cc1`, the GI50 with HeLa amounted to 0.74 µM; in the assay with HT-29, 0.29 µM; in the assay on RS4-11, 0.83 µM; in the assay with CCRF-CEM, 0.43 µM. Also, on Choline kinase alpha [3], the dissociation constant (Kd) was 1.7 µM. For the same compound, the results for the inhibition on Choline kinase alpha [1] and at Choline kinase alpha [2] were 18.9% and 26.4%, respectively.

Take `c1ccc(-c2ccc(C[N+]34CCC(CC3)CC4)cc2)cc1`: the GI50 stood at 29.9 µM in the assay on HeLa, 24.7 µM in the assay with HT-29, 2.6 µM with RS4-11 and 11.8 µM in the assay on CCRF-CEM. For the same compound, the inhibition at Choline kinase alpha [1] was 26.6%; on Choline kinase alpha [2], 30.2%.

Regarding `CN(c1ccccc1)c1cc[n+](Cc2ccc(C(F)(F)F)cc2)c2cc(Cl)ccc12`, the GI50 in the assay with HeLa is 2.1 µM; with HT-29, 3 µM; in the assay with RS4-11, 2.7 µM; with CCRF-CEM, 2.1 µM.

For `OC1C[N+]2(Cc3ccc(-c4ccccc4)cc3)CCC1CC2` (stereo not given), the GI50 in the assay with HeLa worked out at 27.5 µM; in the assay on HT-29 it was 34 µM; with RS4-11, 1.7 µM; in the assay with CCRF-CEM, 16.9 µM. In addition, the values for the inhibition on Choline kinase alpha [1] and on Choline kinase alpha [2] were 45.6% and 53%, respectively.

Consider `Clc1ccc2c(N3CCCCCC3)ccnc2c1`, for which the dissociation constant Kd at Choline kinase alpha [3] is 45 µM.

On to `c1cc(N2CCCC2)ccn1`, for which the Kd on Choline kinase alpha [3] turned out to be 49 µM.

On to `CN(C)c1cc[n+](Cc2ccccc2)cc1`, for which the GI50 in the assay with HeLa was 44.2 µM; in the assay with HT-29 it was greater than 100 µM; in the assay on RS4-11, 30.3 µM; in the assay on CCRF-CEM, 54.3 µM. On Choline kinase alpha [3], the Kd was 14 µM. Also, the inhibition at Choline kinase alpha [2] came to 37.2%.
